The campaign covered roughly 200,000 compounds. Fewer than 10 were called active. Only a sample is shown. Unmarked numbers belong to inactive results.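 Rule for the calls: active = activation factor at least 2 at 20 µM; inactive = the rest.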
Molecular target: Alkaline phosphatase, tissue-nonspecific isozyme (Homo sapiens) (UniProt P05186)
Assay: activation of human TNAP, high DEA acceptor – biochemical, luminescence, uHTS, primary screen (AID 1136)
Conditions: purified TNAP, CDP-star luminescence, 1 M DEA, 30 min; at 20 µM; stronger effect = higher value; 0 = EDTA background, 1 = DMSO-only activity
Method in brief: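 Assay system: human TNAP; Input: enzyme diluted 1/800 final; Reagent: CDP-star luminogenic substrate at 100 µM final; Timing: 30 min, room temperature; Signal: luminescence; Evaluation: TNAP activation factor scaled between EDTA and DMSO control wells.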

Sequence of Alkaline phosphatase, tissue-nonspecific isozyme (Homo sapiens) (P05186 whole entry, looked up): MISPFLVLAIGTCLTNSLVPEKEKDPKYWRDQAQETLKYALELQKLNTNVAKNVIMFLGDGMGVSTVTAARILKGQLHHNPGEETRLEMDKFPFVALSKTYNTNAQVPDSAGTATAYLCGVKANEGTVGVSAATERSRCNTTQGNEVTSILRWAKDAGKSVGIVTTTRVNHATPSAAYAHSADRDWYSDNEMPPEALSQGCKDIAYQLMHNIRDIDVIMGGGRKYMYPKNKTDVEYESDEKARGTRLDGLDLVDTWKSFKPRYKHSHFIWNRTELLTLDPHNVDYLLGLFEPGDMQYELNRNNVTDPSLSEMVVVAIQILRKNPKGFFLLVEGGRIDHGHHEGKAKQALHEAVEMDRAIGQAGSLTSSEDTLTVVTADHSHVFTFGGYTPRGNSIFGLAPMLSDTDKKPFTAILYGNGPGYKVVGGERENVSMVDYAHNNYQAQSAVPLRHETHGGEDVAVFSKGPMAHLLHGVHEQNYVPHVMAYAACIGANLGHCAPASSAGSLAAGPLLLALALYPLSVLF

Compound | activation factor
COC(=O)CC1=NN(c2ccccc2)C(=O)C1 | 1
COc1ccc(NC(=O)c2sc(N)nc2-c2ccccc2)cc1 | 1
NC1=C([N+](=O)[O-])C(c2ccccc2)C2=C(CCCC2=O)O1 (stereo not drawn) | 1
Cc1ccc(C)c2[nH]c(=O)c(CCNC(=O)c3cccs3)cc12 | 1
COc1ccc(-c2nn(-c3ccccc3)cc2CN2CCCO2)c(F)c1 | 1.1
Cc1ccc(S(=O)(=O)CCC(=O)OCc2ccccc2)cc1 | 1
N#Cc1cnn2cc(CCN3CCOCC3)c(-c3ccc(F)cc3)nc12 | 1
CCOc1ccc(C(C)=O)cc1CSc1nnc(-c2ccncc2)n1CCOC | 1
Cc1cccc(Nc2nc3c(S(=O)(=O)c4ccccc4)nnn3c3ccccc23)c1C | 1.1
Cc1ccc(NC(=S)N(CCN2CCCCC2)Cc2ccco2)cc1C | 1
Cc1cccc(NC(=O)CN2C(=O)c3ccccc3C2=O)c1C | 1
Cc1nc([N+](=O)[O-])nn1C12CC3CC(CC(Br)(C3)C1)C2 | 1
Cc1ccc(C2(C(F)(F)F)N=C3Sc4cc(C)cc(C)c4N3C(=O)N2)cc1 (stereo not drawn) | 1
O=C(COC(=O)CCCSc1nc2ccccc2[nH]1)Nc1ccc(Oc2ccccc2)cc1 | 1.1
COc1ccc(C(=O)C[n+]2ccc(C)cc2)cc1 | 1.1
CCOc1ccc(N2C(=O)CN(c3cccc4ccccc34)C2=S)cc1 | 1.1
O=C(Oc1cccc(O)c1)C1CCCCC1 | 1
CN(C)c1ccc(/C=N\S(=O)(=O)c2ccccc2)cc1 | 1
CC1(C)C2CCC1(C)C(OC(=O)c1ccc(O)cc1)C2 (stereo not drawn) | 1.1
CC(Sc1nncn1C)C(=O)Nc1cc(C(F)(F)F)ccc1N1CCOCC1 (stereo not drawn) | 1
Cc1cccc(NC(=O)/C=C/c2ccc3c(c2)OCO3)n1 | 1
COc1ccc(NS(=O)(=O)c2cc(NC(=O)/C=C/c3cc(OC)c(OC)c(OC)c3)ccc2N2CCCCC2)cc1 | 1
C=CCOC(=O)C1=C[C@@H](c2ccccc2)C[C@@H](OCc2ccc(CO)cc2)O1 | 1.1
CC(Oc1cccc(NC(=O)c2cccs2)c1)C(=O)c1ccccc1 (stereo not drawn) | 1
O=C(CSCC(=O)Nc1cccc([N+](=O)[O-])c1)Nc1ccccc1 | 1
C/C=C(\C)C(=O)NCCN1C2=NC[C@H](Cc3ccc(O)cc3)N2C[C@@H]1Cc1ccc(OC)cc1 | 1.1
CN1CCN(/N=C/c2ccc(C#N)cc2)CC1 | 1

Compound | activation factor
CCOC(=O)COc1cc(O)c2c(=O)cc(-c3ccccc3)oc2c1 | 1
COc1ccccc1NC(=O)C1=C(C)Nc2nc3ccccc3n2C1c1cccs1 (stereo not drawn) | 1
COC(=O)c1cc(NC(=O)Cc2ccccc2[N+](=O)[O-])ccc1Cl | 1
N#CCOc1ccc(C2=NO[C@@H]3[C@@H]4C[C@@H]([C@H]5C(=O)N(c6ccc7c(c6)OCO7)C(=O)[C@@H]45)[C@H]23)cc1 | 1
CCC1S/C(=N/N=C/c2ccco2)NC1=O (stereo not drawn) | 1
CCCc1nc2c([nH]1)C(c1cccnc1)C(C#N)=C(N)O2 (stereo not drawn) | 1
O=c1cc(CO)oc(C(Nc2cccc([N+](=O)[O-])c2)c2ccccn2)c1O (stereo not drawn) | 1
O=C1C2C3C=CC(C3)C2C(=O)N1c1ccc(-c2nc3ccccc3c(=O)o2)cc1 (stereo not drawn) | 1
O=C(NCc1cccnc1)c1cccc(-c2cc3ccccc3oc2=O)c1 | 1.1
O=C(C1=C[C@H](c2coc3ccccc3c2=O)C[C@H](OCc2ccc(CO)cc2)O1)N1CCN(Cc2ccccc2)CC1 | 1
CC(NC(=O)c1cccc2ccccc12)c1ccc2c(c1)CCCC2 (stereo not drawn) | 1
C=C(C)C1CC=C(C)/C(=N/NC(=O)CCCNc2cccc(C)c2)C1 (stereo not drawn) | 1
CCN(CCO)C(=S)Nc1cc(C(=O)OC)ccc1C(=O)OC | 1
O=S(=O)(/N=C(/Nc1ccccc1)c1ccccc1)c1cccs1 | 1
[O-][n+]1c2c(nn1-c1ccc(Cl)c(Cl)c1)-c1nonc1CC2 | 1
Cc1ccc(O)c(-c2cc(C(=O)NCc3ccccc3)[nH]n2)c1 | 2.3 (active)
C=CCN(C(=O)c1cc(C)cc(C)c1)C1(C(=O)Nc2ccccc2)CCN(C(C)C)CC1 | 1
Cc1ccc(NC(=O)c2csc3c2CCCC3)cc1 | 1
Cc1ccc(CN2CCN(/N=C/c3cccnc3)CC2)c(C)c1 | 1
CCCCN(CC)CCCNC(=O)c1ccc(CSc2nc3ccncc3[nH]2)cc1 | 1
Cc1cccc(N2CCN(c3ccc(C(N)=O)cc3[N+](=O)[O-])CC2)c1C | 1
O=C(CN1CCN(Cc2ccc(F)cc2Cl)C1=O)NCc1cccs1 | 1.1
CN1CCN(CC(=O)Nc2cccc([N+](=O)[O-])c2)CC1 | 1
CC1=C(C)CC(C(=O)NC(C)CCc2ccccc2)C(C(=O)O)C1 (stereo not drawn) | 1
COc1cc([N+](=O)[O-])ccc1NC(=O)CN1CCCC1 | 1
O=C(NNC(=S)NCc1ccco1)C(c1ccccc1)c1ccccc1 | 1
